Data: ChEMBL document CHEMBL1126874, “Synthesis of structural analogs of leukotriene B4 and their receptor binding activity” (J Med Chem, 1993)

How the values were obtained:
[1] = Agonist-induced calcium mobilization using human polymorphonuclear leukocytes; design: concentration or dose not given beside the values
[2] = biological target: Leukotriene B4 receptor 1 (Homo sapiens, UniProt Q15722); test: Inhibition of [3H]- LTB4 binding on human whole cells
In short: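 Intact DMSO-differentiated (1.3%, 3-4 days) human U-937 cells, or isolated human peripheral blood PMNs, 10⁶ cells, incubated in HBSS with 0.1% ovalbumin, 0.2 nM [³H]LTB₄ and compound (0.1 nM-10 μM, 5-8 concentrations in duplicate) for 20 min at 0 °C. Nonspecific binding measured with 1 μM unlabeled LTB₄. Filtration, scintillation counting. Ki from IC50 by Cheng-Prusoff; mean of ≥2 assays.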

Leukotriene B4 receptor 1, sequence (Q15722 whole entry): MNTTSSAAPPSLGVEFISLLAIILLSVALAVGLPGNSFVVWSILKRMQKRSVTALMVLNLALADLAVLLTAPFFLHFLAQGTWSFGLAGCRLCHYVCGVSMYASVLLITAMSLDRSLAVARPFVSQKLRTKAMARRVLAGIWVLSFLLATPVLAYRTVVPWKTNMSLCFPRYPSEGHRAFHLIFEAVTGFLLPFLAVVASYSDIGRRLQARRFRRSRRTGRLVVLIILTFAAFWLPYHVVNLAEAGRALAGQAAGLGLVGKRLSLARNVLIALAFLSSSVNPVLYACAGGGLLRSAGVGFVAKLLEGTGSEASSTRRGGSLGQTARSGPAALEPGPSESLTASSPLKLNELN

| Compound | Agonist activity % [1] [%] | Ki [2] [µM] |
| --- | --- | --- |
| CCCCCCCCC(O)CCc1cccc(CC(O)c2cccc(C(=O)[O-])c2)n1.[Li+] (centres undefined) | 84 | 0.06 |
| CCCCCCCCC(O)/C=C/c1cccc(CC(O)c2cccc(C(=O)[O-])c2)n1.[Li+] (centres undefined) | 86 |  |
| CCCCOc1cccc(C(O)/C=C/c2cccc(CC(O)c3cccc(C(=O)[O-])c3)n2)c1.[Li+] (centres undefined) | 56 | 0.003 |
| CCCCCCCCC(O)c1ccc2ccc(CC(O)CCCC(=O)O)nc2c1 (centres undefined) | 63 | 0.9 |
| CCCCCCCCC(O)c1ccc2ccc(CSc3cccc(C(=O)[O-])c3)cc2c1.[Li+] (centres undefined) | 23 | 9 |
| CCCCCCCCC(O)c1ccc2ccc(C[S+]([O-])c3cccc(C(=O)O)c3)nc2c1 (centres undefined) | 98 | 0.14 |
| CCCCCCCCC(O)c1ccc2ccc(CCc3cccc(C(=O)[O-])c3)nc2c1.[Li+] (centres undefined) | 66 | 0.1 |
| CCCCCCCCC(O)c1ccc2ccc(CSc3cccc(C(=O)O)c3)nc2c1 (centres undefined) | 85 | 0.6 |
| CCCCOc1cccc(C(O)CCc2cccc(CC(O)c3cccc(C(=O)[O-])c3)n2)c1.[Li+] (centres undefined) | 4 | 1 |
| CCCCCCCCC(O)c1ccc2ccc(C[S+]([O-])c3cccc(C(=O)[O-])c3)cc2c1.[Li+] (centres undefined) | 56 | 0.5 |
| CCCCC/C=C\C[C@H](O)/C=C/c1cccc(C[C@H](O)CCCCO)n1 | 100 | 0.7 |
| CCCCCCCC[C@@H](O)c1ccc2ccc(CCc3cccc(C(=O)[O-])c3)nc2c1.[Li+] | 56 | 0.05 |
| CCCCCCCCC(O)c1ccc2ccc(CC(O)c3cccc(C(=O)[O-])c3)nc2c1.[Li+] (centres undefined) | 74 | 0.01 |
| CCCCCCCCC(O)c1ccc2ccc(CCCCCC(=O)O)nc2c1 (centres undefined) | 58 | 2.8 |
| CCCCCCCCC(O)c1ccc2ccc(/C=C/CCCC(=O)O)nc2c1 (centres undefined) | 45 | 1.4 |
